Assay results from paper PMC4545412 (Planta medica, 2015).
Where two headings read alike, the source gives them in different places.

Key:
[1] = tested on: Plasmodium falciparum Dd2; experiment: Antimalarial bioassay, 72 h parasite growth assay; assay type: cell-based; conditions: DD2, read-out: P. falciparum IC50
Method in brief: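 72 h growth assay of test compounds on the drug-resistant Dd2 strain of Plasmodium falciparum, following an earlier protocol with minor modifications. Artemisinin was the positive control.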

NF-κB p65 subunit = NF-κB p65 subunit (Homo sapiens, UniProt Q04206); experiment: Enzyme-based ELISA NF-κB; assay type: biochemical
[2] = tested on: human colon cancer (HT-29) cell line; experiment: Cytotoxicity assay against HT-29 human colon cancer cells; conditions: for HT-29 ED50: HT-29 human colon cancer cells, > 20 µM considered inactive
[3] = tested on: Candida albicans (ATCC 18804); experiment: Antifungal bioassay, growth of the pathogenic yeast; assay type: cell-based; conditions: ATCC18804, read-out: growth inhibition of C. albicans cells
Plasmodium falciparum = conditions: cited from earlier work
[4] = tested on: human colon cancer (HT-29) cell line
P. falciparum strain 3D7 = conditions: read-out: IC50, in vitro antimalarial activity; cited from earlier work
[5] = read-out: NF-κB (p65) IC50, enzyme-based ELISA, > 20 µM considered inactive

Sequence of NF-κB p65 subunit (Q04206 whole entry): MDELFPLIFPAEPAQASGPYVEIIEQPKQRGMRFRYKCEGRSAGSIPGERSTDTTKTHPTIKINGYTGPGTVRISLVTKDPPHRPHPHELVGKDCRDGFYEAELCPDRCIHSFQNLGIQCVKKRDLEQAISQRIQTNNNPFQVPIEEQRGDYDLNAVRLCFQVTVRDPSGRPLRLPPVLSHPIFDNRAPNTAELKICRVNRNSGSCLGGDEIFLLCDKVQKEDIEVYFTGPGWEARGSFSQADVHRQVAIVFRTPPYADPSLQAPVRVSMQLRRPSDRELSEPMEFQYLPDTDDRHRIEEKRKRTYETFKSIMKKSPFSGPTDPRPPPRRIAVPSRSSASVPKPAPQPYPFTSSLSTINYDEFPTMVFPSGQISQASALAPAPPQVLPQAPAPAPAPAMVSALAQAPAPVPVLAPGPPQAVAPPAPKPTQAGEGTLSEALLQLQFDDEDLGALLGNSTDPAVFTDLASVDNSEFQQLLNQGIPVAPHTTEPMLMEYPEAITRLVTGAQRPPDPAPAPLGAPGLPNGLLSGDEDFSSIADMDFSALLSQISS

| Compound | IC50 (NF-κB p65 subunit; [5]) | HT-29 ED50 [2] | also measured |
| --- | --- | --- | --- |
| C[C@@H]1CC[C@H]2[C@@H](C)C(=O)O[C@@H]3O[C@@]4(C)CC[C@@H]1[C@]32OO4 [Artemisinin, reference compound] |  |  | IC50 [1]: 0.0007 µM |
| C=C(C)C1CCC2(CO)CCC3(C)C(CCC4C5(C)CCC(OC(=O)/C=C/c6ccc(O)cc6)C(C)(CO)C5CCC43C)C12 (stereo not drawn) [Compound 2, 3-O-(E)-p-coumaroyl-23-hydroxy-3-epi-betulin] | > 20 µM | 13.2 µM | cytotoxic effect against HT-29 cells (in words) ([2]; HT-29 cells): marginal cytotoxic effects |
| C=C(C)[C@@H]1CC[C@]2(CO)CC[C@]3(C)[C@H](CC[C@@H]4[C@@]5(C)CC[C@H](O)C(C)(C)[C@@H]5CC[C@]43C)[C@@H]12 [Compound 6, betulin] |  | > 20 µM | IC50 (NF-κB p65 subunit): > 20 µM; IC50 [1]: > 10 µM |
| C=C(C)C1CCC2(CO)CCC3(C)C(CCC4C5(C)CCC(OC(=O)/C=C\c6ccc(O)cc6)C(C)(CO)C5CCC43C)C12 (stereo not drawn) [Compound 3, 3-O-(Z)-p-coumaroyl-23-hydroxy-3-epi-betulin] | > 20 µM | 3.3 µM |  |
| C=C(C)[C@@H]1CC[C@]2(CO)CC[C@]3(C)[C@H](CC[C@@H]4[C@@]5(C)CC[C@H](O)[C@@](C)(CO)[C@@H]5CC[C@]43C)[C@@H]12 [Compound 9, 23-hydroxybetulin] | 4 µM | > 20 µM |  |
| C[C@@H]1[C@H](O)[C@@H](C)/C=C/C=C/C=C/C=C/C=C/C=C/C=C/[C@H](O[C@@H]2O[C@H](C)[C@@H](O)[C@H](N)[C@@H]2O)C[C@@H]2O[C@](O)(C[C@@H](O)C[C@@H](O)[C@H](O)CC[C@@H](O)C[C@@H](O)CC(=O)O[C@H]1C)C[C@H](O)[C@H]2C(=O)O [amphotericin B] |  |  | inhibition at 200 µg/mL [3]: 100% |
| O-tigloylcyclovirobuxeine-B |  |  | IC50, in vitro antiplasmodial activity (Plasmodium falciparum): 0.46 µg/mL; IC50 (Plasmodium falciparum; read-out: IC50, in vitro antiplasmodial activity): 0.92 µM |
| C=C(C)C1CCC2(CO)CCC3(C)C(CCC4C5(C)CCC(O)C(C)(COC(=O)/C=C\c6ccc(O)cc6)C5CCC43C)C12 (stereo not drawn) [Compound 5, 23-O-(Z)-p-coumaroyl-23-hydroxybetulin] | > 20 µM | 18.4 µM | cytotoxic effect against HT-29 cells (in words) [4]: marginal cytotoxic effects |
| C=C(C)C1CCC2(CO)CCC3(C)C(CCC4C5(C)CCC(OC(=O)/C=C/c6ccc(O)cc6)C(C)(CO)C5CCC43C)C12 (stereo not drawn) [Compound 1, 3-O-(E)-p-coumaroyl-23-hydroxybetulin] | > 20 µM | > 20 µM |  |
| C=C(C)[C@@H]1CC[C@]2(C(=O)OC)CC[C@]3(C)[C@H](CC[C@@H]4[C@@]5(C)CC[C@H](O)C(C)(C)[C@@H]5CC[C@]43C)[C@@H]12 [its methylate] |  |  | IC50 (P. falciparum strain 3D7): 7 µM |
| C=C(C)[C@@H]1CC[C@]2(COC(C)=O)CC[C@]3(C)[C@H](CC[C@@H]4[C@@]5(C)CC[C@H](OC(C)=O)C(C)(C)[C@@H]5CC[C@]43C)[C@@H]12 [Compound 8, 3,28-O-diacetylbetulin] | > 20 µM | > 20 µM |  |
| CC(=O)O[C@H]1C(=O)[C@@]2(C)[C@H]([C@H](OC(=O)c3ccccc3)[C@]3(O)C[C@H](OC(=O)[C@H](O)[C@@H](NC(=O)c4ccccc4)c4ccccc4)C(C)=C1C3(C)C)[C@]1(OC(C)=O)CO[C@@H]1C[C@@H]2O [Paclitaxel, reference compound] |  | 0.001 µM |  |
| N-3-benzoyldihydrocyclomicrophylline F [Compound 7] | > 20 µM | 1.9 µM |  |
| C=C(C)C1CCC2(CO)CCC3(C)C(CCC4C5(C)CCC(O)C(C)(COC(=O)/C=C/c6ccc(O)cc6)C5CCC43C)C12 (stereo not drawn) [Compound 4, 23-O-(E)-p-coumaroyl-23-hydroxybetulin] | > 20 µM | > 20 µM |  |
